Data set [1] concerns the target T1, Bile acid receptor (Homo sapiens) (UniProt Q96RI1).
T1 sequence (whole entry): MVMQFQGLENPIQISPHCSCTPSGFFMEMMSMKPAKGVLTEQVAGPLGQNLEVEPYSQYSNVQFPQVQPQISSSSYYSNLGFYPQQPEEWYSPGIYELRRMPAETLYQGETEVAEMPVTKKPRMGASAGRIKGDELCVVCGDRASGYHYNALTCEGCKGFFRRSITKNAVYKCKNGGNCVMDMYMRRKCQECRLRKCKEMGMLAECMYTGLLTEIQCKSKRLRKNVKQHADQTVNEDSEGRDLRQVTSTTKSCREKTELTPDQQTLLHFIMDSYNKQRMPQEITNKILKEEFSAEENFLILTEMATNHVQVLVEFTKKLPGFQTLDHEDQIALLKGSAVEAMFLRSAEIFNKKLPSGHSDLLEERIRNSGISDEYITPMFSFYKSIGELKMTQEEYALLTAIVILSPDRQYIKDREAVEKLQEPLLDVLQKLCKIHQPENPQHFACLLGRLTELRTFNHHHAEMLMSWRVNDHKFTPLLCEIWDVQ
In words: Antagonist activity at FXR (unknown origin) expressed in human HepG2 cells co-expressing RXR assessed as inhibition of CDCA-induced SHP gene expression at 50 uM after 18 hrs by RT-PCR analysis. It counts as cell-based. Put shortly: (§1)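 HepG2 cells (1 × 10^6) were starved 24 h at 37 °C in E-MEM with 1% FBS. They were then primed 18 h with compound alone at 10 μM, or with 10 μM CDCA plus compound at 50 μM. Total RNA was extracted with TRIzol, DNase-treated and random-primed reverse-transcribed. 25 ng template was amplified by SYBR Green qPCR (0.2 μM primers, 40 cycles) in triplicate.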

The target in data set [2] is T1, Bile acid receptor (Homo sapiens). In words: Antagonist activity at FXR (unknown origin) expressed in human HepG2 cells co-expressing RXR assessed as inhibition of CDCA-induced OSTalpha gene expression at 50 uM after 18 hrs by RT-PCR analysis. It counts as cell-based. An outline of the steps:
as §1

The target of data set [3] is Peroxisome proliferator-activated receptor gamma (Homo sapiens) (UniProt P37231). In words: Agonist activity at PPARgamma LBD (unknown origin) transfected in human HepG2 cells co-expressing GAL4-DBD at 10 uM after 18 hrs by luciferase reporter gene assay. On the technique in general: A reporter such as luciferase makes a cellular process visible.
The target of data set [4] is T2, Bile acid receptor (Homo sapiens, UniProt Q96RI1).
T2 sequence (Q96RI1 whole entry): T1 sequence (whole entry)
In words: (§2) Antagonist activity at FXR (unknown origin) expressed in human HepG2 cells co-expressing RXR assessed as inhibition of CDCA-induced transactivation after 18 hrs by luciferase reporter gene assay. Format: cell-based. Put shortly:
(§3)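 HepG2 cells (in MEM, 10% FBS, 37 °C) were plated at 1 × 10^5 cells/well. They were transfected with 150 ng pSG5-FXR, 150 ng pSG5-RXR, 200 ng pCMV-βgal and 500 ng p(hsp27)-TK-LUC (IR1 element). At 24 h they were stimulated 18 h with compound alone (10 μM, or 1–50 μM series) or with compound (50 μM, or 1–50 μM series) plus 10 μM CDCA. Luciferase was normalized to β-galactosidase activity.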

For data set [5], the target named is T3, Oxysterols receptor LXR-alpha (Homo sapiens) (UniProt Q13133).
T3 sequence (whole entry): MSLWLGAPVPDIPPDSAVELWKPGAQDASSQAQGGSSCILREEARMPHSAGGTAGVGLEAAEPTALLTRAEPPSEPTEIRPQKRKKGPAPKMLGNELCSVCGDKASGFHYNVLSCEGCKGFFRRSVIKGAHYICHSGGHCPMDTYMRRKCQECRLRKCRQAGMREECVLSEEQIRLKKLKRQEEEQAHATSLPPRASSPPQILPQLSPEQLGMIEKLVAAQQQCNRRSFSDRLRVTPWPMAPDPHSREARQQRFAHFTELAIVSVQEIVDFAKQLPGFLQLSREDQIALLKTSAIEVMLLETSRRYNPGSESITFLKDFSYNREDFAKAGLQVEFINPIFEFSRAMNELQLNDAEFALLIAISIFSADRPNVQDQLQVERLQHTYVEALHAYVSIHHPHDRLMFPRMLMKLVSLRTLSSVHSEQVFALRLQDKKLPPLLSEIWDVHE
The data set can be described thus: Agonist activity at LXRalpha LBD (unknown origin) transfected in human HepG2 cells co-expressing GAL4-DBD at 10 uM after 18 hrs by luciferase reporter gene assay. It counts as cell-based. An outline of the steps:
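HepG2 cells were transiently transfected with 500 ng p(UAS)5XTKLuc, 200 ng pCMV-β-galactosidase and a GAL4-DBD–LXRα LBD vector. At 48 h post-transfection they were stimulated 18 h with compound at 10 μM or the reference agonist. Luciferase was read. Data are mean ± SE of three experiments.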

For data set [6], the target named is T4, Nuclear receptor subfamily 1 group I member 2 (Homo sapiens, UniProt O75469).
T4 sequence (O75469 whole entry): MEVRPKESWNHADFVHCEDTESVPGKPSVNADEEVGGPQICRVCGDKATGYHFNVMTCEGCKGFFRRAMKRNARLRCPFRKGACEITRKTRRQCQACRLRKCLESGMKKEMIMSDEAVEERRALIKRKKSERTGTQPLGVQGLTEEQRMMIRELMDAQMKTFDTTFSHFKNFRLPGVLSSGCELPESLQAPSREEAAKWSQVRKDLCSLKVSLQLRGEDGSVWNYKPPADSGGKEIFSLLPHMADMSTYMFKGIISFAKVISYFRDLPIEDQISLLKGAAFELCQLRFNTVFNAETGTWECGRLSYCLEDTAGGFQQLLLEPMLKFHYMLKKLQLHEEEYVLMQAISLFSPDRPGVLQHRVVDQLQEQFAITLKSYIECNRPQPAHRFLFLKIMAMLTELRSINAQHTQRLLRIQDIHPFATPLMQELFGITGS
The data set can be described thus: Agonist activity at PXR (unknown origin) transfected in human HepG2 cells co-expressing RXR assessed as CYP3A4 expression at 10 uM after 18 hrs by luciferase reporter gene assay. As to conditions: hepg2, 18 h.

The target of data set [7] is T1, Bile acid receptor (Homo sapiens). The data set can be described thus: Agonist activity FXR (unknown origin) expressed in human HepG2 cells co-expressing RXR assessed as effect on CyP7alpha1 mRNA level […] after 18 hrs by RT-PCR analysis. Format: cell-based. Put shortly: as §1
Data set [8] has the same target. The data set can be described thus: Transactivation of FXR (unknown origin) expressed in human HepG2 cells co-expressing RXR assessed as beta-galactosidase activity at 50 uM after 18 hrs by luciferase reporter gene assay relative to CDCA. It counts as cell-based. An outline of the steps: as §3
Data set [9] shares this target. In words: Transactivation of FXR (unknown origin) expressed in human HepG2 cells co-expressing RXR assessed as beta-galactosidase activity at 50 uM after 18 hrs by luciferase reporter gene assay. Format: cell-based. Put shortly: as §3
The target is the same in data set [10]. In words: Agonist activity FXR (unknown origin) expressed in human HepG2 cells co-expressing RXR assessed as effect on OSTalpha mRNA level […] after 18 hrs by RT-PCR analysis. Format: cell-based. An outline of the steps:
as §1

The target is the same in data set [11]. In words: Agonist activity FXR (unknown origin) expressed in human HepG2 cells co-expressing RXR assessed as effect on SHP mRNA level at […] after 18 hrs by RT-PCR analysis. It counts as cell-based. An outline of the steps:
as §1

Data set [12] has as its target T2, Bile acid receptor. In words: Transactivation of FXR (unknown origin) expressed in human HepG2 cells co-expressing RXR assessed as beta-galactosidase activity after 18 hrs by luciferase reporter gene assay. Format: cell-based. An outline of the steps:
as §3

For data set [13], the target named is T1, Bile acid receptor (Homo sapiens). In words: Antagonist activity at FXR (unknown origin) expressed in human HepG2 cells co-expressing RXR assessed as inhibition of CDCA-induced transactivation at 50 uM after 18 hrs by luciferase reporter gene assay. Format: cell-based. An outline of the steps: as §3
The target is the same in data set [14]. The data set can be described thus: Antagonist activity at FXR (unknown origin) expressed in human HepG2 cells assessed as inhibition of 6-ECDCA-induced NCoR binding to chromatin at 15 uM after 18 hrs by chromatin immunoprecipitation assay. Format: cell-based. Put shortly: (§4)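 HepG2 cells (10 × 10^6) were serum-starved 24 h, then treated 18 h with 6-ECDCA 5 μM alone or with compound 15 μM. Cells were crosslinked with 1% formaldehyde for 10 min and quenched with 125 mM glycine. Sonicated chromatin was immunoprecipitated overnight at 4 °C with anti-FXR, anti-Src1, anti-NCoR or IgG. OSTα promoter DNA was measured by qPCR as 2^−ΔΔCt versus input and unstimulated IgG.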

Data set [15] has the same target. The description is as §2. Format: cell-based. An outline of the steps: as §3
Data set [16] shares this target. The data set can be described thus: Transactivation of FXR (unknown origin) expressed in human HepG2 cells co-expressing RXR assessed as beta-galactosidase activity at 10 uM after 18 hrs by luciferase reporter gene assay. It counts as cell-based. Put shortly:
as §3

For data set [17] the target is unchanged. In words: Antagonist activity at FXR (unknown origin) expressed in human HepG2 cells co-expressing RXR assessed as inhibition of CyP7alpha1 gene expression at 50 uM after 18 hrs by RT-PCR analysis. Format: cell-based. An outline of the steps:
as §1

Data set [18] has the same target. In words: Antagonist activity at FXR (unknown origin) expressed in human HepG2 cells assessed as inhibition of 6-ECDCA-induced FXR/Src-1-mediated transcription activation complex formation at 15 uM after 18 hrs by chromatin immunoprecipitation assay. It counts as cell-based. Put shortly: as §4

Active and inactive are the calls of the source. The rule behind the calls is not given here.

Consider `COC(=O)CC[C@H]1C(=O)CC[C@H]2[C@]1(C)CC[C@H]1C(C)(C)CCC[C@]21C`, for which the inhibition result in [1] and in data set [2] was “Active” in each case.
On to `CC1(C)CCC[C@]2(C)[C@H]3CC[C@H](O)[C@H](CCc4ccoc4)[C@@]3(C)CC[C@@H]12`, for which the inhibition result in data set [1] and in [2] was “Active” in each case. Moreover, the outcome in [3] and in data set [5] was inactive. In addition, at Bile acid receptor [4], the EC50 worked out at 25 µM. The outcome in data set [6] was Active.
For `CC1(C)CCC[C@]2(C)[C@H]3CC[C@@H](CCCO)[C@H](CCc4ccoc4)[C@@]3(C)CC[C@@H]12`, the outcome in data set [7], in data set [9], in data set [10] and in [11] was Active. In addition, the result in data set [3] and in data set [5] was inactive. The Efficacy in data set [8] is 21.5%. Further, the outcome in data set [6] was Active. The EC50 on Bile acid receptor [12] is 30 µM.
For the compound `CC1(C)CCC[C@]2(C)C3CC[C@@]4(C=O)[C@@H]5OC(=O)C=C5CC[C@@H]4[C@@]3(C)CC[C@@H]12` (single isomer, unassigned), the inhibition result in data set [1], in [2] and in data set [13] was “Active” throughout.
For the compound `CC1(C)CCC[C@]2(C)[C@H]3CC/C(=C\OS(=O)(=O)[O-])[C@H](CCc4ccoc4)[C@@]3(C)CC[C@@H]12.[Na+]` [SUVANINE'S SODIUM SALT], the inhibition entry in [1], in data set [2], in data set [13] and in data set [18] was “Active” throughout. Also, in [14], the inhibition entry is “inactive”. Besides, the result in data set [3], in data set [16] and in data set [5] was inactive. Besides, the inhibition entry in data set [15] is “Dose-dependent effect”. Besides, the EC50 at Bile acid receptor [4] is 24 µM. For the same compound, the outcome in [17] was Active. In data set [6], the outcome was Active.
As for `CC1(C)CCC[C@]2(C)[C@H]3CC[C@H](/C=C/C(=O)O)[C@H](CCc4ccoc4)[C@@]3(C)CC[C@@H]12`, the outcome in data set [9] was Active.

As a reminder, the EC50 is the concentration giving half of the maximal effect.
